One block for each compound: values may come before it.
Assays:
[1] = target: Trypsin (Sus scrofa, UniProt P00761); test: Inhibition of pig trypsin using CH3SO2-D-Cha-Gly-Arg-pNA as substrate after 5 to 10 mins by micro plate reader analysis
[2] = target: Vitamin K-dependent protein C (Homo sapiens, UniProt P04070); test: Inhibition of human activated protein C using H-D-Lys(Cbz)-Pro-Arg-pNA as substrate after 5 to 10 mins by micro plate reader analysis
[3] = target: Prothrombin (Homo sapiens, UniProt P00734); test: Inhibition of human thrombin using CH3SO2-D-Cha-Gly-Arg-pNA as substrate after 5 to 10 mins by micro plate reader analysis
[4] = target: Plasma kallikrein (Homo sapiens, UniProt P03952); test: Inhibition of human plasma kallikrein using H-D-Pro-Phe-Arg-pNA as substrate after 5 to 10 mins by micro plate reader analysis
Chain of Plasma kallikrein (P03952 20-390 limits assumed): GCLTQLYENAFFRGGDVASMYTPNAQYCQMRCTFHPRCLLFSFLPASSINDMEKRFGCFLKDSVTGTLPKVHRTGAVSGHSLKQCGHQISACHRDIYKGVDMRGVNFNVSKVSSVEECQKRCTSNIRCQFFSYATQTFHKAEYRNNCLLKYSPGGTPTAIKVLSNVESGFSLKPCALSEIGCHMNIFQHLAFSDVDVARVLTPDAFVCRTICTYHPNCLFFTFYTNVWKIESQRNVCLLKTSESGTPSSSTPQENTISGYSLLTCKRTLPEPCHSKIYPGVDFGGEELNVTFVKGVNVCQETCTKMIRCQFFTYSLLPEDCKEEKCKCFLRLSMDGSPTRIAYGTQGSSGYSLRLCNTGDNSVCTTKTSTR
Chain of Plasma kallikrein (P03952 391-638 limits assumed): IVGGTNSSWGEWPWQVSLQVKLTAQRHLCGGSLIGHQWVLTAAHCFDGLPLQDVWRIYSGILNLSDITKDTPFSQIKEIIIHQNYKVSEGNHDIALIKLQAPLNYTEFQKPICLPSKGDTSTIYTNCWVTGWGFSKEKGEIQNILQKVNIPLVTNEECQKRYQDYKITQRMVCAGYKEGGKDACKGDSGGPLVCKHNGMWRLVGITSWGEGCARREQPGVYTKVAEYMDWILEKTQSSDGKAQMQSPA

[5] = target: Plasminogen (Homo sapiens, UniProt P00747); test: Inhibition of human plasmin protease domain using Tos-Gly-Pro-Lys-pNA as substrate by micro plate reader analysis
Chain of Plasminogen (P00747 97-580 limits assumed): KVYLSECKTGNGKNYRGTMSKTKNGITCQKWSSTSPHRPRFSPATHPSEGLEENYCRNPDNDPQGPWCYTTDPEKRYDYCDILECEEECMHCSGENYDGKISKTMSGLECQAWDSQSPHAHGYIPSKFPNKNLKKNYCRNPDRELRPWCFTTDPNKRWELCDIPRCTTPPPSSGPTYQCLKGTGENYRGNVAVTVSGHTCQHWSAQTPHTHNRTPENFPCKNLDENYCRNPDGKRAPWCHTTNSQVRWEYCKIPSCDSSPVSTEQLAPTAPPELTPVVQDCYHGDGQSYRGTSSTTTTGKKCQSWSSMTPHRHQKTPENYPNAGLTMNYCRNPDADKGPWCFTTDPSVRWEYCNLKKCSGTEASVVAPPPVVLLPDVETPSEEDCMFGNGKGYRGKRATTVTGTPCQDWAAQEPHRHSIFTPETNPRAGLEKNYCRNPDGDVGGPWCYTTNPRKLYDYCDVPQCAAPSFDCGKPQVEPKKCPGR
Chain of Plasminogen (P00747 581-810 limits assumed): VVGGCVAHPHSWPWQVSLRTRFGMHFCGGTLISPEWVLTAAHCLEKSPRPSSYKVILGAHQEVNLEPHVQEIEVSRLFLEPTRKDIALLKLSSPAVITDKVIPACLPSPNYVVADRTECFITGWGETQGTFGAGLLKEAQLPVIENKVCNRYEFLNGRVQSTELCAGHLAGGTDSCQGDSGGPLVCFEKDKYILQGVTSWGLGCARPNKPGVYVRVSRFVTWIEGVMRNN

[6] = target: Coagulation factor X (Homo sapiens, UniProt P00742); test: Inhibition of human factor Xa using CH3OCO-D-Cha-Gly-Arg-pNA as substrate after 5 to 10 mins by micro plate reader analysis
Chain of Coagulation factor X (P00742 41-179 limits assumed): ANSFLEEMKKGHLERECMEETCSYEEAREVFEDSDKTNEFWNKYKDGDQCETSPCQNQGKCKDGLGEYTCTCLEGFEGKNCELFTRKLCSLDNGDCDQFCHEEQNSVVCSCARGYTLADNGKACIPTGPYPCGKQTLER
Chain of Coagulation factor X (P00742 235-488 limits assumed): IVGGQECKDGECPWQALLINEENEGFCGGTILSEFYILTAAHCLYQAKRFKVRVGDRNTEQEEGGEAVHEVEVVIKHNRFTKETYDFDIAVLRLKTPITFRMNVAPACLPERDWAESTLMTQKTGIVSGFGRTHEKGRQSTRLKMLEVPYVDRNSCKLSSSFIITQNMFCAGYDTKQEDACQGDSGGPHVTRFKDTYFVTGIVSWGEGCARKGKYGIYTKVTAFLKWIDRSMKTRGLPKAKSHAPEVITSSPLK

[7] = target: Cytochrome P450 2C9 (Homo sapiens, UniProt P11712); test: Inhibition of human recombinant CYP2C9 expressed in Trichoplusia ni BTI-TN-5B1-4 cells preincubated for 15 mins measured after 45 mins by spectrofluorimetry; format: ADME, cell-based
[8] = target: Cytochrome P450 2D6 (Homo sapiens, UniProt P10635); test: Inhibition of human recombinant CYP2D6 expressed in Trichoplusia ni BTI-TN-5B1-4 cells preincubated for 15 mins measured after 45 mins by spectrofluorimetry; format: ADME, cell-based
[9] = target: Cytochrome P450 3A4 (Homo sapiens, UniProt P08684); test: Inhibition of human recombinant CYP3A4 expressed in Trichoplusia ni BTI-TN-5B1-4 cells preincubated for 15 mins measured after 30 mins by spectrofluorimetry; format: ADME, cell-based
[10] = Metabolic stability in human liver microsomes assessed as degradation after 60 mins; format: ADME, Microsome; details: read-out: Drug degradation
[11] = Fraction unbound in human plasma; format: ADME, cell-free
[12] = target: L-type Ca channel, phenylalkylamine site (Rattus norvegicus, UniProt P22002+P27732+Q02485); test: Displacement of [3H](-)-desmethoxyverapamil from wistar rat Ca channel L-type phenylalkylamine receptor at 10 uM; details: probe [3H](-)-desmethoxyverapamil
Summary of the method: (§1)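 Radioligand binding to the ion channel with test compound at 10 μM. Result expressed as % binding; negative values are read as no binding. Assays run by a contract laboratory.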

[13] = target: L-type Ca channel, dihydropyridine site (Rattus norvegicus, UniProt P22002+P27732+Q02485); test: Displacement of [3H]nitrendipine from wistar rat Ca channel L-type dihydropyridine receptor at 10 uM; details: probe [3H]nitrendipine; summary of the method: as §1
[14] = target: L-type Ca channel, benzothiazepine site (Rattus norvegicus, UniProt P22002+P27732+Q02485); test: Displacement of [3H]diltiazem from wistar rat Ca channel L-type benzothiazepine receptor at 10 uM; details: probe [3H]diltiazem; summary of the method: as §1
[15] = organism: Rattus norvegicus; test: Displacement of [3H]batrachotoxinin from wistar rat Na channel at 10 uM
Summary of the method: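 Single-point radioligand binding screen at 10 μM test compound, run by a contract lab under its own protocol. Read-out is percent binding, where negative values mean no binding.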

[16] = target: hERG (KCNH2) (Homo sapiens, UniProt Q12809); test: Displacement of [3H]astemizole from human ERG channel at 10 uM; details: probe [3H]astemizole; summary of the method: as §1
[17] = system: Plasma; test: Anticoagulant activity in human plasma assessed as concentration required to thrombin time; format: functional
Summary of the method: (§2)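 Clotting time measured in human plasma spiked with inhibitor. Value reported as EC200, the concentration that doubles the clotting time.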

[18] = system: Plasma; test: Anticoagulant activity in human plasma assessed as concentration required to activated partial thromboplastin time; format: functional; summary of the method: as §2
[19] = system: Plasma; test: Anticoagulant activity in human plasma assessed as concentration required to prothrombin time; format: functional; summary of the method: as §2
[20] = system: Plasma; test: Anticoagulant activity in human plasma assessed as tPA-induced fibrinolysis; format: functional; details: in the assay text read “Antifibrinolytic activity” for “Anticoagulant activity”
Summary of the method: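 tPA-induced fibrinolysis in human plasma. Value reported as EC200, the inhibitor concentration that doubles the clot-to-lysis time.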

[21] = target: Serine protease 1 (Homo sapiens, UniProt P07477); test: Inhibition of human trypsin
Chain of Serine protease 1 (P07477 whole entry): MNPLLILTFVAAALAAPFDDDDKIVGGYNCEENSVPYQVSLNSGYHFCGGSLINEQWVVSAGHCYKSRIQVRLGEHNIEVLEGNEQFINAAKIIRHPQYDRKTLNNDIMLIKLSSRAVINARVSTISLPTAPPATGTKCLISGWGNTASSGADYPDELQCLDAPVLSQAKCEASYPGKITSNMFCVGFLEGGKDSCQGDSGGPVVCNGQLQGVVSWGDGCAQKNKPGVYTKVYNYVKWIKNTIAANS

[22] = target: Urokinase-type plasminogen activator (Homo sapiens, UniProt P00749); test: Inhibition of human uPA
[23] = target: Tissue-type plasminogen activator (Homo sapiens, UniProt P00750); test: Inhibition of human tPA
[24] = target: Coagulation factor IX (Homo sapiens, UniProt P00740); test: Inhibition of human FIXa
Chain of Coagulation factor IX (P00740 47-191 limits assumed): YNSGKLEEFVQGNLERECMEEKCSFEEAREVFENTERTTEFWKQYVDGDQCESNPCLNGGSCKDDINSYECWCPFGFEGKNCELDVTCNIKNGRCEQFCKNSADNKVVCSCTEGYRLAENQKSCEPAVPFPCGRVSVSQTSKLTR
Chain of Coagulation factor IX (P00740 227-461 limits assumed): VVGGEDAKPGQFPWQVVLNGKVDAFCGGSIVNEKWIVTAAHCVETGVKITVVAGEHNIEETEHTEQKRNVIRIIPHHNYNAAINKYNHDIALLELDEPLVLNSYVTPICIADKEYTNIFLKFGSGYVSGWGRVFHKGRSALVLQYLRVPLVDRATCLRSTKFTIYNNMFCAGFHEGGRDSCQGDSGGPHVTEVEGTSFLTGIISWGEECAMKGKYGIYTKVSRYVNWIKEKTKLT

[25] = target: Coagulation factor XII (Homo sapiens, UniProt P00748); test: Inhibition of human FXIIa
Chain of Coagulation factor XII (P00748 20-372 limits assumed): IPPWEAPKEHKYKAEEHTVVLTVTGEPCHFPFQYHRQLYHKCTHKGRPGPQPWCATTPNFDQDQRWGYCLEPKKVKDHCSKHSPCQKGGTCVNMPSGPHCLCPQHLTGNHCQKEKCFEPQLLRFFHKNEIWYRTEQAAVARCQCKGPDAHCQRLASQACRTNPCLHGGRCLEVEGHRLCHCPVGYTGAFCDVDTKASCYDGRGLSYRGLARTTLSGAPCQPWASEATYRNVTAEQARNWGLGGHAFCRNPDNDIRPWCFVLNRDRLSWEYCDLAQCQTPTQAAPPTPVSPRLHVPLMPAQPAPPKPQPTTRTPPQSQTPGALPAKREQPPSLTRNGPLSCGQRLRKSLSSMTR
Chain of Coagulation factor XII (P00748 373-615 limits assumed): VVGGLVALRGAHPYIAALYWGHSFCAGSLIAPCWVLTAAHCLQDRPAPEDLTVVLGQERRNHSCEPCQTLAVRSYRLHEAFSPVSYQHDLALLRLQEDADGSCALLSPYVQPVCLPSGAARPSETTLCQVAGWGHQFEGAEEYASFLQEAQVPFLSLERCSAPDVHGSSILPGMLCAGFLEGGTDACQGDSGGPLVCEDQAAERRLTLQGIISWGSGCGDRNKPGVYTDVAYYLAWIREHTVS

[26] = target: Coagulation factor XI (Homo sapiens, UniProt P03951); test: Inhibition of human FXIa
[27] = target: Complement C1r subcomponent (Homo sapiens, UniProt P00736); test: Inhibition of human C1r
[28] = target: Complement C1s subcomponent (Homo sapiens, UniProt P09871); test: Inhibition of human C1s
Chain of Complement C1s subcomponent (P09871 16-437 limits assumed): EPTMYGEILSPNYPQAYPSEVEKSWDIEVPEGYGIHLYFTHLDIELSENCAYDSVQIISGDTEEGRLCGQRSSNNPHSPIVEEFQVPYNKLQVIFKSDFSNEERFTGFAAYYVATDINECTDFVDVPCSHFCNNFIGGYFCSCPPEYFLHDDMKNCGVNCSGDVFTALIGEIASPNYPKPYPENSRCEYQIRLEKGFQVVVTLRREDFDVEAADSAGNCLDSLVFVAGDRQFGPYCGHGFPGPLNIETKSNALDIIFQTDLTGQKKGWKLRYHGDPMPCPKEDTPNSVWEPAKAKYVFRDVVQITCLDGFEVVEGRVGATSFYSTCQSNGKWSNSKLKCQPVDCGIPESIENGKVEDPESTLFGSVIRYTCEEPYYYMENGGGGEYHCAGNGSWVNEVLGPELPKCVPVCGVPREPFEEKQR
Chain of Complement C1s subcomponent (P09871 438-688 limits assumed): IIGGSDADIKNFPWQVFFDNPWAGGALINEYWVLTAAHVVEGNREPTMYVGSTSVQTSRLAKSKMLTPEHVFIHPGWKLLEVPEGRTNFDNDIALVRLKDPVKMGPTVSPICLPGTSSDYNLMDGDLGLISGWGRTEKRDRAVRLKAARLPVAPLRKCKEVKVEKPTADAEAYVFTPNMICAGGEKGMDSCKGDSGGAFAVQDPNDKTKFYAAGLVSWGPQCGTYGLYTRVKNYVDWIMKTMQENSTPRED

[29] = target: Kallikrein-1 (Homo sapiens, UniProt P06870); test: Inhibition of urinary kallikrein (unknown origin)
[30] = Thermodynamic solubility of the compound in 0.9% saline; format: physicochemical; details: read-out: Therm_solubility
[31] = target: Cytochrome P450 1A2 (Homo sapiens) (UniProt P05177); test: Inhibition of human recombinant CYP1A2 expressed in Trichoplusia ni BTI-TN-5B1-4 cells preincubated for 15 mins measured after 45 mins by spectrofluorimetry
[32] = target: Cytochrome P450 2C19 (Homo sapiens) (UniProt P33261); test: Inhibition of human recombinant CYP2C19 expressed in Trichoplusia ni BTI-TN-5B1-4 cells preincubated for 15 mins measured after 30 mins by spectrofluorimetry
Chain of Cytochrome P450 2C19 (Homo sapiens) (P33261 whole entry, looked up): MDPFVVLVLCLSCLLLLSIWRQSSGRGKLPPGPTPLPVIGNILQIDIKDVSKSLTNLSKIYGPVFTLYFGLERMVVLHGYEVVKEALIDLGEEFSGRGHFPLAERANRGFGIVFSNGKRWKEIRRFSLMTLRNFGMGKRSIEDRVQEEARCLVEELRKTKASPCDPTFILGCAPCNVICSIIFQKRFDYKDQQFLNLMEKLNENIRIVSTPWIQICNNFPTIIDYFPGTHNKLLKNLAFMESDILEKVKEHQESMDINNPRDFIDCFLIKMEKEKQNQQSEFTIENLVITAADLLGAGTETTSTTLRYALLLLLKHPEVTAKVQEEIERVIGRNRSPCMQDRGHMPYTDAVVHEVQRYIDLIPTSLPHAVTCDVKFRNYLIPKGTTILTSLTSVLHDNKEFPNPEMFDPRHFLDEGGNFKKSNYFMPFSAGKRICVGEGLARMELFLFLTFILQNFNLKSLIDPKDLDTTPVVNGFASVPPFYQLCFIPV

Chain of Vitamin K-dependent protein C (P04070 43-197 limits assumed): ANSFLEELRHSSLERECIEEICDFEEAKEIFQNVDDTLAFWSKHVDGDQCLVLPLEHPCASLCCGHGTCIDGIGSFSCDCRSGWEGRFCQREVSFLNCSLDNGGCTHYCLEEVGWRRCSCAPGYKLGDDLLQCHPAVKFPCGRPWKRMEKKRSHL
Chain of Vitamin K-dependent protein C (P04070 212-461 limits assumed): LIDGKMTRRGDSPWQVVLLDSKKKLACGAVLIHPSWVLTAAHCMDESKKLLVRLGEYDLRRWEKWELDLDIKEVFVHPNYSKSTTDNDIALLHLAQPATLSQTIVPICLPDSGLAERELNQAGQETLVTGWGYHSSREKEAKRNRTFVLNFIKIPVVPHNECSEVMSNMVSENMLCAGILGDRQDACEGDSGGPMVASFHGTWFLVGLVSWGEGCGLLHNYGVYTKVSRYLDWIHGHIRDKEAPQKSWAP
Chain of Trypsin (P00761 whole entry): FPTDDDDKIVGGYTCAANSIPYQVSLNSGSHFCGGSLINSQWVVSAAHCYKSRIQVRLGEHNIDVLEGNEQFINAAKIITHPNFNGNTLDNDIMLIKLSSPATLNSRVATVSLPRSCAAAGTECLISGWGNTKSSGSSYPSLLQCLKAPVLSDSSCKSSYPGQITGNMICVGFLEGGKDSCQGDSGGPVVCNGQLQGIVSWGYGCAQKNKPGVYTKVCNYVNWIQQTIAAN

Ki [1]: 3 nM
Ki [2]: > 10 µM
Ki [3]: 14.1 µM
Ki [4]: 392 nM
Ki [5]: 0.57 nM
Ki [6]: 7.36 µM
Compound: N=C(N)c1ccc(CNC(=O)[C@@H]2Cc3ccc(cc3)NC(=O)CN3CCCN(CC3)CC(=O)Nc3ccc(cc3)C[C@@H](NS(=O)(=O)Cc3ccccc3)C(=O)N2)cc1

Ki [1]: 0.6 nM
Ki [2]: 3.8 µM
Ki [3]: 0.376 µM
Ki [4]: 240 nM
Ki [5]: 4 nM
Ki [6]: 1.26 µM
Compound: N=C(N)c1ccc(CNC(=O)[C@@H]2Cc3ccc(cc3)NC(=O)CCN3CCN(CCC(=O)Nc4cccc(c4)C[C@@H](NS(=O)(=O)Cc4ccccc4)C(=O)N2)CC3)cc1

Ki [1]: 3.4 nM
Ki [2]: 0.039 µM
Ki [3]: 0.227 µM
Ki [4]: 3.2 nM
Ki [6]: 0.0123 µM
Compound: N=C(N)c1ccc(CNC(=O)[C@@H]2Cc3cccc(c3)NC(=O)CN3CCN(CC3)CC(=O)Nc3cccc(c3)C[C@@H](NS(=O)(=O)Cc3ccccc3)C(=O)N2)cc1

Ki [1]: 126 nM
Ki [2]: 1.6 µM
Ki [3]: 2.95 µM
Ki [4]: 116 nM
Ki [5]: 1.71 nM
Ki [6]: 3.25 µM
Compound: C[C@H]1CN2CC(=O)Nc3ccc(cc3)C[C@@H](C(=O)NCc3ccc(C(=N)N)cc3)NC(=O)[C@H](NS(=O)(=O)Cc3ccccc3)Cc3ccc(cc3)CNC(=O)CN1C[C@@H]2C

Ki [1]: 24.9 nM
Ki [2]: 0.88 µM
Ki [3]: 3.25 µM
Ki [4]: 24 nM
Ki [5]: 5.1 nM
Ki [6]: 0.237 µM
Compound: N=C(N)c1ccc(CNC(=O)[C@@H]2Cc3cccc(c3)NC(=O)CCN3CCN(CCC(=O)Nc4ccc(cc4)C[C@@H](NS(=O)(=O)Cc4ccccc4)C(=O)N2)CC3)cc1

Ki [1]: 55 nM
Ki [2]: 4.8 µM
Ki [3]: 8.51 µM
Ki [4]: 242 nM
Ki [5]: 1.62 nM
Ki [6]: 3.7 µM
Compound: C[C@H]1CN2CC(=O)Nc3ccc(cc3)C[C@@H](NS(=O)(=O)Cc3ccccc3)C(=O)N[C@H](C(=O)NCc3ccc(C(=N)N)cc3)Cc3ccc(cc3)NC(=O)CN1C[C@@H]2C

Ki [1]: 17.8 nM
Ki [2]: 3.9 µM
Ki [3]: 0.884 µM
Ki [4]: 187 nM
Ki [6]: 2.51 µM
Compound: N=C(N)c1ccc(CNC(=O)[C@@H]2Cc3ccc(cc3)NC(=O)CN3CCN(CC3)CC(=O)NCc3ccc(cc3)C[C@@H](NS(=O)(=O)Cc3ccccc3)C(=O)N2)cc1

Ki [1]: 10.2 nM
Ki [2]: 7.8 µM
Ki [3]: 11.2 µM
Ki [4]: 422 nM
Ki [5]: 1.32 nM
Ki [6]: 8.5 µM
Compound: N=C(N)c1ccc(CNC(=O)[C@@H]2Cc3ccc(cc3)NC(=O)CCN3CCCN(CCC(=O)Nc4ccc(cc4)C[C@@H](NS(=O)(=O)Cc4ccccc4)C(=O)N2)CC3)cc1

Compound: N=C(N)c1ccc(CNC(=O)[C@@H]2Cc3ccc(cc3)NC(=O)CN3CCN(CC3)CC(=O)Nc3ccc(cc3)C[C@@H](NS(=O)(=O)Cc3ccccc3)C(=O)N2)cc1.O=C(O)C(F)(F)F
IC50 [7]: > 100 µM
IC50 [8]: > 40 µM
IC50 [9]: > 22 µM
metabolised at 1 h [10]: 0%
fraction unbound [11]: 0.61
inhibition at 10 µM [12]: 13%
inhibition at 10 µM [13]: -2%
inhibition at 10 µM [14]: 1%
inhibition [15]: -8%
inhibition at 10 µM [16]: 7%
EC200 [17]: >100 µM
EC200 [18]: >100 µM
EC200 [19]: >100 µM
EC200 [20]: 280 nM
Ki [21]: 44 nM
Ki [22]: 8.9 µM
Ki [23]: > 100 µM
Ki [24]: > 100 µM
Ki [25]: > 100 µM
Ki [26]: 4.7 µM
Ki [27]: > 50 µM
Ki [28]: > 100 µM
Ki [1]: 62.6 nM
Ki [2]: > 25 µM
Ki [3]: 13.9 µM
Ki [29]: > 50 µM
Ki [6]: > 10 µM
solubility thermodynamic [30]: > 2000 µg/mL
IC50 [31]: > 10 µM
IC50 [32]: > 100 µM

Ki [1]: 19.4 nM
Ki [2]: 4.1 µM
Ki [3]: 8.02 µM
Ki [4]: 12.9 nM
Ki [6]: 1.8 µM
Compound: N=C(N)c1ccc(CNC(=O)[C@@H]2Cc3cccc(c3)NC(=O)CN3CCN(CC3)CC(=O)Nc3ccc(cc3)C[C@@H](NS(=O)(=O)Cc3ccccc3)C(=O)N2)cc1

Ki [1]: 7.8 nM
Ki [2]: 0.42 µM
Ki [3]: 0.604 µM
Ki [4]: 118 nM
Ki [6]: 0.415 µM
Compound: N=C(N)c1ccc(CNC(=O)[C@@H]2Cc3ccc(cc3)NC(=O)CN3CCN(CC3)CC(=O)Nc3cccc(c3)C[C@@H](NS(=O)(=O)Cc3ccccc3)C(=O)N2)cc1

Ki [1]: 18.1 nM
Ki [2]: > 20 µM
Ki [3]: 12.1 µM
Ki [4]: 500 nM
Ki [5]: 1.15 nM
Ki [6]: 14 µM
Compound: C[C@@H]1CN2CC(=O)Nc3ccc(cc3)C[C@@H](C(=O)NCc3ccc(C(=N)N)cc3)NC(=O)[C@H](NS(=O)(=O)Cc3ccccc3)Cc3ccc(cc3)NC(=O)CN1C[C@@H]2C

Ki [1]: 41.7 nM
Ki [2]: > 10 µM
Ki [3]: 5.87 µM
Ki [4]: 440 nM
Ki [5]: 0.76 nM
Ki [6]: 9 µM
Compound: N=C(N)c1ccc(CNC(=O)[C@@H]2Cc3ccc(cc3)NC(=O)CN3CCCN(CC3)CC(=O)NCc3ccc(cc3)C[C@@H](NS(=O)(=O)Cc3ccccc3)C(=O)N2)cc1

Compound: N=C(N)c1ccc(CNC(=O)[C@@H]2Cc3ccc(cc3)NC(=O)CCN3CCN(CCC(=O)Nc4ccc(cc4)C[C@@H](NS(=O)(=O)Cc4ccccc4)C(=O)N2)CC3)cc1.O=C(O)C(F)(F)F
IC50 [7]: > 100 µM
IC50 [8]: > 10 µM
IC50 [9]: > 10 µM
metabolised at 1 h [10]: 2%
fraction unbound [11]: 0.67
inhibition at 10 µM [12]: 3%
inhibition at 10 µM [13]: -5%
inhibition at 10 µM [14]: -4%
inhibition [15]: 27%
inhibition at 10 µM [16]: 4%
EC200 [17]: >100 µM
EC200 [18]: >100 µM
EC200 [19]: >100 µM
EC200 [20]: 180 nM
Ki [21]: 8.4 nM
Ki [22]: 6.5 µM
Ki [23]: > 40 µM
Ki [24]: > 5 µM
Ki [25]: > 20 µM
Ki [26]: 3.37 µM
Ki [27]: > 35 µM
Ki [28]: > 35 µM
Ki [1]: 38.3 nM
Ki [2]: > 15 µM
Ki [3]: 26.4 µM
Ki [29]: 10 µM
Ki [4]: 1000 nM
Ki [5]: 0.2 nM
Ki [6]: 25 µM
solubility thermodynamic [30]: > 2000 µg/mL
IC50 [31]: > 100 µM
IC50 [32]: > 100 µM
